Columns and labels:
HT-29 [1] = test: Effect on human HT29 cells under hypoxic conditions assessed as drug level causing 10% clonogenic survival; type: functional
In short: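 HT29 suspensions (1 or 2 × 10^6 cells/mL) in serum-free medium were stirred under 5% CO2/95% N2 for 90 min. Drug was added from deoxygenated DMSO stock at a level giving about 10% survival at 1 h, and samples were taken up to 3 h. Clonogenic survival (14 days, methylene blue) was fitted with the HPLC concentration–time data, and the 10% survival exposure was interpolated.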

HT-29 [2] = test: Ratio of IC50 for HT29 cells under oxic conditions to hypoxic conditions after 4 hrs; type: functional, Homo sapiens
SiHa [3] = test: Ratio of IC50 for SiHa cells under oxic conditions to hypoxic conditions after 4 hrs; type: functional, Homo sapiens
HT-29 [4] = test: Diffusion coefficient, D in HT29 multicellular layers; type: ADME, cell-based; settings: human
In short: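 HT29 multicellular layers were grown 3 days on collagen-coated Teflon membranes, equilibrated 60 min under 95% O2/5% CO2 at 37 °C, then placed in a diffusion chamber. Donor and receiver were sampled up to 5 h and assayed by HPLC. D came from fitting both profiles to a Fickian model with membrane and MCL in series, corrected by support-only Ds.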

[5] = Solubility in culture medium in presence of 5% fetal calf serum; type: physicochemical; settings: culture medium with 5% fetal calf serum
HT-29 [6] = test: Cytotoxicity against human HT29 cells under hypoxic conditions after 4 hrs; type: functional, cell-based; settings: HT-29, 4 h
SiHa [7] = test: Cytotoxicity against human SiHa cells under hypoxic conditions after 4 hrs; type: functional, cell-based
[8] = Cmax in CD1 mouse at 316 umol/kg, ip; type: ADME, organism-based; parameters: dose 316 umol/kg, route intraperitoneal; settings: in vivo
In short: (§1)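 Single i.p. dose to CD-1 homozygous nude mice, drug as HCl salt in 0.9% saline, 5% DMSO/saline or lactate buffer (pH 4.0). Plasma total drug measured by HPLC at 75 or 100% of MTD (MTD from 1.33-fold dose steps, 6 mice). Noncompartmental analysis gave AUC, Cmax and t1/2.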

[9] = AUC in CD1 mouse at 316 umol/kg, ip; type: ADME, organism-based; settings: plasma; in short: as §1
Mus musculus = test: Toxicity in ip dosed CD1 mouse; type: organism-based; settings: in vivo
In short: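 MTD in CD-1 homozygous nude mice after single i.p. doses (HCl salts in saline, 5% DMSO/saline or lactate buffer pH 4.0), escalated in 1.33-fold increments. MTD taken as the highest dose causing no death, no body weight loss >15% and no other severe morbidity in any of 6 mice.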

[10] = Half life in CD1 mouse at 316 umol/kg, ip; type: ADME, organism-based; settings: in vivo; in short: as §1
[11] = Half life in CD1 mouse at 1000 umol/kg, ip; type: ADME, organism-based; settings: in vivo; in short: as §1
HT-29 [12] = test: Antitumor activity against human HT29 cells implanted in CD1 mouse at 1000 umol/kg, ip administered 5 mins after irradiation by excision assay relative to radiation alone; type: functional
In short: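 Hypoxic-cell excision assay in HT29 xenografts in CD-1 homozygous nude mice. Mice received 20 Gy γ radiation to sterilize oxic tumor cells, then a single i.p. drug dose (HCl salt in saline, 5% DMSO/saline or pH 4.0 lactate buffer) 5 min later. Tumors excised at 18 h and plated for clonogens/g. Log cell kill = log(clonogens/g, radiation only) − log(clonogens/g, radiation plus drug).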

HT-29 [13] = test: Antitumor activity against human HT29 cells implanted in CD1 mouse assessed as clonogenic survival at 1000 umol/kg, ip after 18 hrs relative to control; type: functional
In short: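 HT29 xenografts in CD-1 homozygous nude mice; single i.p. dose of drug alone, formulated as the HCl salt in 0.9% saline, 5% DMSO/saline or lactate buffer (pH 4.0). Tumors excised 18 h later, dissociated to single-cell suspensions and plated. Clonogens/g of tumor counted; surviving fraction = treated/control clonogens/g.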

[14] = Cmax in CD1 mouse at 1000 umol/kg, ip; type: ADME, organism-based; parameters: dose 1000 umol/kg, route intraperitoneal; settings: in vivo; in short: as §1

SMILES	solubility [5] [mM]	Activity (HT-29 [1]) [µM·h]	Ratio IC50 (HT-29 [2])	Ratio IC50 (SiHa [3])	D (HT-29 [4]) [cm²/s]	IC50 (HT-29 [6]) [µM]	IC50 (SiHa [7]) [µM]	Cmax [8] [µM]	AUC [9] [µM·h]	MTD (Mus musculus) [µmol/kg]	half-life [10] [min]	half-life [11] [min]	LCK (HT-29 [12])	LCK (HT-29 [13])	Cmax [14] [µM]
CCc1ccc2c(c1)[n+]([O-])c(NCCN(C)C)n[n+]2[O-]	> 49	6.2	116	186	–	1.3	0.5	21.6	13.2	421	12.7	–	–	–	–
Cc1ccc2c(c1)[n+]([O-])c(N)n[n+]2[O-]	3	61.9	36	–	5.43e-07	12.9	–	–	–	1000	–	34.1	2.16	0.39	198
CN(C)CCNc1n[n+]([O-])c2ccccc2[n+]1[O-]	50	3.2	80	157	–	0.7	0.2	–	–	–	–	–	–	–	–
COc1ccc2c(c1)[n+]([O-])c(NCCN1CCCCC1)n[n+]2[O-]	45	38.9	24	65	–	10.8	3	26.7	20.2	421	24.6	–	–	–	–
CCN(CC)CCNc1n[n+]([O-])c2ccc(C)cc2[n+]1[O-]	> 49	8.3	51	35	–	1	0.3	–	–	–	–	–	–	–	–
CCCN(CCC)CCNc1n[n+]([O-])c2ccc(C)cc2[n+]1[O-]	38	38.6	108	149	1.48e-06	2.7	0.6	3.8	2.6	421	17.3	–	–	–	–

Further lines, with some results ahead:

solubility [5] [mM]	SMILES	Activity (HT-29 [1]) [µM·h]	Ratio IC50 (HT-29 [2])	Ratio IC50 (SiHa [3])	D (HT-29 [4]) [cm²/s]	IC50 (HT-29 [6]) [µM]	IC50 (SiHa [7]) [µM]	Cmax [8] [µM]	AUC [9] [µM·h]	MTD (Mus musculus) [µmol/kg]	half-life [10] [min]	half-life [11] [min]	LCK (HT-29 [12])	LCK (HT-29 [13])	Cmax [14] [µM]
28	CC(C)(C)c1ccc2c(c1)[n+]([O-])c(NCCN1CCCCC1)n[n+]2[O-]	30.3	31	121	1.5e-06	4	0.6	–	–	–	–	–	–	–	–
> 44	COc1ccc2c(c1)[n+]([O-])c(NCCCN1CCOCC1)n[n+]2[O-]	149.7	>8	447	–	22	10.2	–	–	–	–	–	–	–	–
39	CCCN(CCC)CCNc1n[n+]([O-])c2ccc(C(C)C)cc2[n+]1[O-]	41.6	35	65	–	4.4	0.9	–	–	–	–	–	–	–	–
18	CC(C)c1ccc2c(c1)[n+]([O-])c(NCCN1CCCCC1)n[n+]2[O-]	15.2	41	65	–	2.7	1.1	–	–	–	–	–	–	–	–
47	COc1ccc2c(c1)[n+]([O-])c(NCCCN1CCC(C#N)C1)n[n+]2[O-] (configuration not stated)	211.4	41	36	–	40.6	31.9	–	–	–	–	–	–	–	–
61	[O-][n+]1nc(NCCN2CCCC2)[n+]([O-])c2ccccc21	3.6	70	132	–	0.6	0.2	–	–	–	–	–	–	–	–
29	COc1ccc2c(c1)[n+]([O-])c(NCCN1C(C)CCCC1C)n[n+]2[O-] (configuration not stated)	26.1	34	121	–	3.9	1	–	–	–	–	–	–	–	–
1.8	CC(C)(C)c1ccc2c(c1)[n+]([O-])c(NCCN1CCOCC1)n[n+]2[O-]	–	13	55	–	61.2	10.9	–	–	–	–	–	–	–	–
39	CCc1ccc2c(c1)[n+]([O-])c(NCCN1CCCCC1)n[n+]2[O-]	11.9	65	50	–	1.5	1	–	–	–	–	–	–	–	–
